Screens from PubChem.
procasp3 activ – procaspase-3 (human) activation. 330,000 compounds, 0.11% hits. AID 463141. activation, % at 8.5 µM. recombinant procaspase-3 D3A, Ac-DEVD-pNA absorbance 405 nm;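 active = activation above the mean of all tested compounds plus 3 SD, cut at about 21% in these data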
Target sequence (P42574 whole entry D9A/D28A/D175A): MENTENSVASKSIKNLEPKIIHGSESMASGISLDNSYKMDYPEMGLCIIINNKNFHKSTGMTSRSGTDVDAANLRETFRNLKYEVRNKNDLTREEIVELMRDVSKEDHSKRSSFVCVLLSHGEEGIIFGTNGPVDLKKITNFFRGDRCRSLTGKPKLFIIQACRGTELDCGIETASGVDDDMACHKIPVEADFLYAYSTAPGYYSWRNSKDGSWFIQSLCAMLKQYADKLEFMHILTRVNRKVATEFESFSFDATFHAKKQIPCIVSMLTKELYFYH
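Evaluation: percent activation relative to control range; Material: Procaspase-3 D3A mutant, all three cleavage aspartates alanine; Compound: single dose, 8.5 µM nominal compound, 0.8% DMSO; Replication: one well per compound; Signal: absorbance at 405 nm, 0 and 120 min; Schedule: 1 h preincubation plus 2 h reaction at 25 °C.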
MsrA act – bovine methionine sulfoxide reductase A activation | AID 602163 | activation, % at 10.6 µM | 360,000 compounds, 0.3% hits | purified bovine MsrA, absorbance read-out; in the data active = activation above about 7.5%
MsrA inhibitor – inhibitors of bovine MsrA; purified bovine MsrA, absorbance read-out; inhibition, % at 15.5 µM; 360,000 compounds, 0.75% hits; AID 651718; in the data active = inhibition above about 4.5%
Tb MetRS inh – Trypanosoma brucei MetRS inhibition; inhibition, % at 11.9 µM; AID 624268; 360,000 compounds, 0.4% hits; purified T. brucei MetRS, ATP depletion, Kinase-Glo luminescence;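 active = inhibition above a per-plate cutoff of the control wells' mean inhibition plus 3 SD, cut at about 5.5% in these data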
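Test system – parasite MetRS enzyme · Reagent – substrates ATP, L-methionine and bulk Escherichia coli tRNA · Doses – 11.9 µM compound single dose, 0.9% DMSO · Times – 15 min enzyme-compound preincubation, 2 h reaction, 10 min detection, 25 °C · Signal – Kinase-Glo luminescence, ATP depletion format · Controls – DMSO-only wells as low control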
procasp7 counter – activates human procaspase-7, counter-screen for procaspase-3 activators; recombinant procaspase-7, Ac-DEVD-pNA absorbance 405 nm; D23A/D198A/D206A triple mutant, cannot self-cleave; scale: DMSO 0, 5 µM enzyme 100; activation, % at 8.5 µM; 330,000 compounds, 0.093% hits; AID 463210;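 active = percent activation above the screen-wide mean plus 3 SD, cut at about 25% in these data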
Target sequence (P55210 whole entry D23A/D198A/D206A): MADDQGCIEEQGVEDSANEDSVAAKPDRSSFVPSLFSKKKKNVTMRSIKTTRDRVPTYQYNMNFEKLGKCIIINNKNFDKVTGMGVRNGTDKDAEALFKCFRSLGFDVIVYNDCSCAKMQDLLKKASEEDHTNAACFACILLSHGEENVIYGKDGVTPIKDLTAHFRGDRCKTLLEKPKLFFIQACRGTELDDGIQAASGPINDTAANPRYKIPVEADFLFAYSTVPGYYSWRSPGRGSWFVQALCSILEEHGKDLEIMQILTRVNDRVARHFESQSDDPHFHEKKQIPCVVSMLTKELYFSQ
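Detection: p-Nitroaniline absorbance at 405 nm, read at 0 and 120 min; system: Uncleavable procaspase-7 mutant enzyme; evaluation: % activation from two-timepoint absorbance difference, scaled to controls; times: 1 h enzyme–compound preincubation and 2 h substrate reaction, both 25 °C; buffer or medium: Zinc-free HEPES pH 7.4 with 300 mM NaCl, 0.01% Triton X-100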
PC3 D3A act – counter-screen for dual procaspase-3/7 activators: human procaspase-3 activation | shares compounds with procasp7 counter | recombinant PC-3 D3A, Ac-DEVD-pNA absorbance 405 nm; aspartates 9, 28, 175 changed to alanine; 100% = enzyme control | activation, % at 8.5 µM | 290 tested, under 10 active;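 active = mean percent activation across triplicates above a set limit taken from the earlier primary procaspase-3 screen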
PC7 dual conf – confirmation of dual procaspase activators: human procaspase-7 activation; shares compounds with procasp7 counter; recombinant procaspase-7, Ac-DEVD-pNA absorbance 405 nm; D23A/D198A/D206A mutant that cannot self-cleave; activation, % at 8.5 µM; 290 tested, under 10 active; AID 493115;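 active = mean activation above a set limit carried over from the earlier primary screen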
MsrA act confirm – confirmation of bovine methionine sulfoxide reductase A activators. shares compounds with MsrA act. purified bovine MsrA, absorbance read-out. activation, % at 10.6 µM. 1,000 compounds, 12% hits. AID 602270; in the data active = activation above about 4%;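 also: enzyme coupled to thioredoxin and thioredoxin reductase with NADPH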
Numbers stand for hits; – = inactive; · = no result shown. Shown are actives, neighbours in structure and some others; about 1.5% of the full set was active somewhere.

SMILES | procasp3 activ | MsrA act | MsrA inhibitor | Tb MetRS inh | procasp7 counter | PC3 D3A act | PC7 dual conf | others
Cc1cc(C(=O)NC(CC(C)C)C(=O)O)cc(C)c1[N+](=O)[O-] (centres undefined) | – | – | – | – | 26.4 | – | –
CCC(C)CN1C(=O)CN(S(C)(=O)=O)CC1(C)C(=O)NCc1ccccc1 (centres undefined) | · | · | – | – | · | · | ·
Nc1nc2c(C(=O)N3CCCC3)nnn2c2ccccc12 | · | · | – | · | · | · | ·
O=c1c2c3c(sc2n(CCN2CCOCC2)c(=O)n1C1CCCCC1)CCCCC3 | · | · | – | · | · | · | ·
COC(=O)C(CC(C)C)NC(=O)c1ccc([N+](=O)[O-])c(C)c1 (centres undefined) | – | – | – | – | – | · | ·
Cc1ccc(C)c2nc3sc(C(=O)N4CCOCC4)c(N)c3cc12 | – | 8.8 | – | – | – | · | · | MsrA act confirm=4.9
C/C(=N\NC(=S)NC(C)C)c1ccccc1OC(F)F | – | – | – | – | – | · | ·
Cc1ccc(Nc2nc(N)c([N+](=O)[O-])c(NCCO)n2)cc1 | – | – | – | – | – | · | ·
CCCCNS(=O)(=O)c1cccc(NC(=O)[C@H]2C[C@H](O)[C@@H](CO)O2)c1 | · | – | – | – | · | · | ·
COc1c(CC=C(C)C)c(O)cc2oc(=O)c3c4ccc(O)cc4oc3c12 | 26.6 | – | · | – | 27.4 | – | –
O=c1oc2ccccc2cc1-c1nc2c(s1)CCCC2 | – | – | – | – | 96.5 | – | –
CN(C(=O)[C@@H](Cc1ccccc1)NC(=O)[C@H]1O[C@@H](n2cnc3c(=O)[nH]c(N)nc32)[C@H](O)[C@@H]1O)C1CCCCC1 | · | · | – | · | · | · | ·
C=CCn1c(COc2ccccc2F)nnc1SCC(=O)Nc1cc2oc3ccccc3c2cc1OC | – | – | – | – | – | · | ·
CC(C)OC(=O)c1sc2nc(-c3ccccc3)ccc2c1N | – | 8.8 | – | – | 33.8 | – | – | MsrA act confirm=–
C#CCNC(=O)C[C@H]1C[C@@]2(C(=O)OC)C(=C[C@H](C3CCCC3)O[C@@H]2C)N(Cc2ccccc2)C1=O | · | · | – | · | · | · | ·
CCCN(CC(=O)Nc1ccc(Cl)cc1Cl)C(=O)/C=C/c1cc(OC)ccc1OC | – | – | – | – | 36.5 | – | –
Cc1nnc(Sc2c(N)n(C)c(=O)[nH]c2=O)s1 | – | 11 | – | – | – | · | · | MsrA act confirm=–
C=CCc1c(O)c(CC)cc2c(C)cc(=O)oc12 | 25.2 | – | – | – | 28.3 | – | –
CC(=O)Nc1ccc(C2CC(c3ccc(Cl)cc3)=NN2c2ccccc2)cc1 (centres undefined) | 163.4 | – | – | – | 136.2 | – | –
CCc1cccc2c(C(=O)COC(=O)c3ccc([N+](=O)[O-])s3)c[nH]c12 | – | – | – | – | – | · | ·
CC1=NN(c2ccc(Cl)cc2)C(=O)C1C(c1cccc(O)c1)c1c(C)[nH]n(-c2ccc(Cl)cc2)c1=O (centres undefined) | – | – | · | – | – | · | ·
O=C(NC1CCCC1)[C@@H]1CCCN1C(=O)[C@@H](NC(=O)N1CCOCC1)c1ccccc1 | · | · | – | · | · | · | ·
O=C(O)c1ccc(N2N=C(c3ccccc3)CC2c2ccccc2)cc1 (centres undefined) | – | – | – | – | – | · | ·
CCOc1ccc(-n2c(SCC(=O)Nc3ccc(OC)cc3)nc3c(c2=O)SCC3)cc1 | – | – | – | – | 67.5 | – | –
COCCN1Cc2cc(C(=O)OC)c3c(c2C1=O)c1cc(OC)ccc1n3S(=O)(=O)c1ccc(C)cc1 | · | · | – | · | · | · | ·
SMILES | procasp3 activ | MsrA act | MsrA inhibitor | Tb MetRS inh | procasp7 counter | PC3 D3A act | PC7 dual conf | others
CC(C)(C)OC(=O)N1CCCC(C(=O)Nc2cccc(C(=O)NCc3ccccc3)c2)C1 (centres undefined) | · | – | – | – | · | · | ·
CC(C)(/C=N/O)/[N+]([O-])=C/c1ccco1 | – | – | – | – | – | · | ·
COc1ccc(NC2=CC(=O)CC(c3ccccc3)C2)cc1 (centres undefined) | – | – | – | – | 25.8 | – | –
COc1ccc(-c2csc(/C(C#N)=C/Nc3cc4oc5ccccc5c4cc3OC)n2)cc1 | – | 13 | – | – | – | · | · | MsrA act confirm=–
O=C(c1cccs1)c1ccc(-c2cccs2)s1 | 27.2 | – | – | – | 37.0 | – | –
CCOC(=O)c1cc(-c2ccc3c(c2)OCCO3)nc2c1c(C)nn2CCC#N | 25.2 | – | – | – | 53.9 | – | –
Cc1cc2c(c(=O)n1C)C(Cc1ccccc1)C(C#N)=C(N)O2 (centres undefined) | 38.2 | – | – | – | 46.8 | – | –
c1ccc(Cc2cnc(N3CCN(Cc4ccc5c(c4)OCCO5)CC3)nc2)cc1 | · | · | – | · | · | · | ·
Cc1ccc(C)c(NC(=O)CN(C)C(=O)c2cccc(S(=O)(=O)N(C)C)c2)c1 | – | – | – | – | – | · | ·
Cc1cc2c(nc1C)CCCN2Cc1ccccn1 | · | · | – | · | · | · | ·
Cc1c(Cc2ccccc2)c(=O)oc2cc(O)ccc12 | 25.2 | – | – | – | 27.3 | – | –
NS(=O)(=O)c1ccc(NC(=O)/C=C/c2cn(-c3ccccc3)nc2-c2cccc(Cl)c2)cc1 | 54.5 | – | – | – | 72.3 | – | –
COc1ccc(-c2c(C(=O)c3ccc(Br)cc3)[nH]c(N)c2C(=O)NCCc2c[nH]c3ccccc23)cc1OC | · | · | – | · | · | · | ·
O=C(N[C@H](C(=O)N1CCC[C@H]1C(=O)NC1CCCC1)C1CCCCC1)c1cccs1 | · | · | – | · | · | · | ·
COC(=O)[C@H](Cc1ccccc1)N1Cc2ccccc2Oc2cc(Br)ccc2S1(=O)=O | · | · | – | · | · | · | ·
CC(NCc1ccccc1)c1ccccc1O (centres undefined) | – | – | – | – | 27.9 | – | –
Cc1ccc2nc(NCc3ccccc3)c(C#N)cc2c1 | – | – | – | – | 51.7 | – | –
O=c1oc2cc(O)ccc2c2oc3cc(O)ccc3c12 | – | – | – | – | 26.2 | – | –
CC(=O)Nc1ccc(C2=NN(c3ccccc3)C(c3ccccc3)C2)cc1 (centres undefined) | 217.8 | – | – | – | 46.0 | – | –
C[C@H](CO)N1C[C@H](C)[C@@H](CN(C)C(=O)CCC(F)(F)F)OCc2cn(nn2)CCCC1=O | · | · | – | · | · | · | ·
CCOC(=O)C1=C(C)NC(=O)NC1c1ccc(N2CCC(c3ccccc3)=N2)cc1 (centres undefined) | 31.1 | – | – | – | 72.4 | – | –
CC(NC(=S)Nc1c(Br)cccc1OC(F)F)C(C)(C)C (centres undefined) | – | 9.0 | – | – | – | · | · | MsrA act confirm=–
